Assays:
Assay type in all cases: cell-based
[1] = test system: L5178Y; test: Inhibition of Pgp expressed in mouse L5178Y cells at 1 uM relative to control
How it was run: (§1)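 L5178Y mouse T lymphoma cells transduced with human mdr1 retrovirus (colchicine-selected) and parental L5178Y, 2×10^6/mL in serum-free McCoy's 5A, preincubated with inhibitor 10 min at rt. Rhodamine 123 (5.2 µM final) added for 20 min at 37 °C. Cells washed twice, resuspended in PBS, 1×10^4 cells read by flow cytometry. R = treated/untreated fluorescence ratio, divided by the parental-line ratio.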

[2] = test system: L5178Y; test: Inhibition of Pgp expressed in mouse L5178Y cells at 10 uM relative to control; how it was run: as §1
[3] = target: Multidrug resistance-associated protein 1 (Homo sapiens, UniProt P33527); test: Inhibition of MRP1 expressed in human A2780 cells at 10 uM relative to control; conditions: a2780, 10 µM
[4] = target: ATP-binding cassette sub-family C member 2 (Homo sapiens, UniProt Q92887); test: Inhibition of MRP2 expressed in human A2780 cells at 10 uM relative to control; conditions: a2780, 10 µM
How it was run: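 Cisplatin-induced A2780RCIS ovarian cells (maintained with cisplatin 10 ng/mL) and parental A2780P were seeded for 24 h, given fresh medium with inhibitor for 20 min at 37 °C, then carboxyfluorescein diacetate (2 µM final) for 40 min at 37 °C. After ice-cold PBS washes, 10,000 events were read by flow cytometry (488 nm excitation, 530 nm filter). MRP2 value = A2780RCIS uptake minus the MRP1-specific uptake in A2780P.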

[5] = target: T1, Broad substrate specificity ATP-binding cassette transporter ABCG2 (Homo sapiens, UniProt Q9UNQ0); test: Inhibition of BCRP expressed in human EPG-257RNOV cells at 0.1 uM relative to control
T1 sequence (Q9UNQ0 whole entry): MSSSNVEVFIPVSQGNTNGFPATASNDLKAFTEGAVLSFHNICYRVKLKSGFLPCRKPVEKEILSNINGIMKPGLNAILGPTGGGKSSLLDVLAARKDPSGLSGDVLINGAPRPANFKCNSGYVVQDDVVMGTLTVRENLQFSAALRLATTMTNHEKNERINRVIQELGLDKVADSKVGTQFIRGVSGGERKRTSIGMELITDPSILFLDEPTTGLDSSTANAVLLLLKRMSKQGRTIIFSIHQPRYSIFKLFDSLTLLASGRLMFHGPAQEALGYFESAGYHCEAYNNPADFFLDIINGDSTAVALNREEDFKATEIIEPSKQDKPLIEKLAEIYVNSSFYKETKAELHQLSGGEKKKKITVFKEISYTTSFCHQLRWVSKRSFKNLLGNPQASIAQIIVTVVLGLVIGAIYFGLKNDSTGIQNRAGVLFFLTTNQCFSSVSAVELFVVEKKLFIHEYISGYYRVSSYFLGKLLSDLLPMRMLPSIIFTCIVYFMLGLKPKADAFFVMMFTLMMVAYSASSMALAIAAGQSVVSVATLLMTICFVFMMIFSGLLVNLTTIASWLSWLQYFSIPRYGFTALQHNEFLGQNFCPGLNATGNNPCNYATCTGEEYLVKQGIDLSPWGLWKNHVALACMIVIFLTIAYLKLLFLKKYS
How it was run: (§2)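 BCRP-overexpressing EPG85-257RNOV gastric carcinoma cells (kept in medium with mitoxantrone 0.2 µg/mL), 0.5×10^6 cells/mL, exposed to inhibitor 20 min at 37 °C. Mitoxantrone (20 µM final) then added for 60 min at 37 °C. Cells trypsinized, washed in ice-cold PBS, 10,000 events read by flow cytometry (488 nm excitation, 670 nm filter). R = treated/untreated fluorescence quotient, divided by the same quotient in parental EPG85-257P.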

[6] = target: T1, Broad substrate specificity ATP-binding cassette transporter ABCG2; test: Inhibition of BCRP expressed in human EPG-257RNOV cells at 1 uM relative to control; how it was run: as §2

Multidrug resistance-associated protein 1, sequence (P33527 whole entry): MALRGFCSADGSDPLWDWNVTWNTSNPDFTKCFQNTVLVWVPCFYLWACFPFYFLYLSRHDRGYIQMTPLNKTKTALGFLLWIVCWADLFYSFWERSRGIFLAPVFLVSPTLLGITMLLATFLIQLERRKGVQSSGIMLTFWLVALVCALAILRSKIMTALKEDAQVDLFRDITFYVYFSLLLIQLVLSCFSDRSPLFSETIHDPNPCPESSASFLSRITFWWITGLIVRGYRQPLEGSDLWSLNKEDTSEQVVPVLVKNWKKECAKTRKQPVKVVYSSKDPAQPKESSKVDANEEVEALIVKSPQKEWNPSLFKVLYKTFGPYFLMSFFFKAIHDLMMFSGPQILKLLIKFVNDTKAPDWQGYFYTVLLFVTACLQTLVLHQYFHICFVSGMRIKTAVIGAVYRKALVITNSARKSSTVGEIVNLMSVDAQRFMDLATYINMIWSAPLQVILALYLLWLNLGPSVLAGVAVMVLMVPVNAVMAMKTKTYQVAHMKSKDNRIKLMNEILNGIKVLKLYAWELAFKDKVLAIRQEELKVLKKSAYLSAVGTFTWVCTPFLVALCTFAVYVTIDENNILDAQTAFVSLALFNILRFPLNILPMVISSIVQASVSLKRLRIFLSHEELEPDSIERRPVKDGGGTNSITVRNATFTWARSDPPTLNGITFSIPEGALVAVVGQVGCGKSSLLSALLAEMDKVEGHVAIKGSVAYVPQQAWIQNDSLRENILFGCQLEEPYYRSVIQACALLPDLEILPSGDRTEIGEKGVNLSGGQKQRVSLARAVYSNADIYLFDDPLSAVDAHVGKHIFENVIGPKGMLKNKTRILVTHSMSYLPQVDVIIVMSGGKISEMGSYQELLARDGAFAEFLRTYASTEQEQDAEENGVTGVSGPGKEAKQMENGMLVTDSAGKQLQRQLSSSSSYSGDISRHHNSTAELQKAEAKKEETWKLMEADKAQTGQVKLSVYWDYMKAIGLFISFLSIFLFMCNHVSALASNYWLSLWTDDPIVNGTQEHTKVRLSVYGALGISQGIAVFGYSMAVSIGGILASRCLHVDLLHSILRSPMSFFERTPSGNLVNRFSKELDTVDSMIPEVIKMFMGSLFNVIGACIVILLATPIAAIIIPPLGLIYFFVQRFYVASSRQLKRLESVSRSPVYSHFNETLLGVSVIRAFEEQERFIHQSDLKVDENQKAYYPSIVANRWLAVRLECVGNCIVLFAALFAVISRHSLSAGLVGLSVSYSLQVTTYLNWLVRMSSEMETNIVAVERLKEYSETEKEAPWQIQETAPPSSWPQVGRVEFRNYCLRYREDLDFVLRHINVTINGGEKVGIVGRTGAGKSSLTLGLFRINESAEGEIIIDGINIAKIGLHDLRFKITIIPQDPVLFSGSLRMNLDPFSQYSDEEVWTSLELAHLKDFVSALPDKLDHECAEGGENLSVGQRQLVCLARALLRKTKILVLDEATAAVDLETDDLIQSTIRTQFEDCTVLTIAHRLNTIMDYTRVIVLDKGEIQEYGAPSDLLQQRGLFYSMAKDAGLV
ATP-binding cassette sub-family C member 2, sequence (Q92887 whole entry): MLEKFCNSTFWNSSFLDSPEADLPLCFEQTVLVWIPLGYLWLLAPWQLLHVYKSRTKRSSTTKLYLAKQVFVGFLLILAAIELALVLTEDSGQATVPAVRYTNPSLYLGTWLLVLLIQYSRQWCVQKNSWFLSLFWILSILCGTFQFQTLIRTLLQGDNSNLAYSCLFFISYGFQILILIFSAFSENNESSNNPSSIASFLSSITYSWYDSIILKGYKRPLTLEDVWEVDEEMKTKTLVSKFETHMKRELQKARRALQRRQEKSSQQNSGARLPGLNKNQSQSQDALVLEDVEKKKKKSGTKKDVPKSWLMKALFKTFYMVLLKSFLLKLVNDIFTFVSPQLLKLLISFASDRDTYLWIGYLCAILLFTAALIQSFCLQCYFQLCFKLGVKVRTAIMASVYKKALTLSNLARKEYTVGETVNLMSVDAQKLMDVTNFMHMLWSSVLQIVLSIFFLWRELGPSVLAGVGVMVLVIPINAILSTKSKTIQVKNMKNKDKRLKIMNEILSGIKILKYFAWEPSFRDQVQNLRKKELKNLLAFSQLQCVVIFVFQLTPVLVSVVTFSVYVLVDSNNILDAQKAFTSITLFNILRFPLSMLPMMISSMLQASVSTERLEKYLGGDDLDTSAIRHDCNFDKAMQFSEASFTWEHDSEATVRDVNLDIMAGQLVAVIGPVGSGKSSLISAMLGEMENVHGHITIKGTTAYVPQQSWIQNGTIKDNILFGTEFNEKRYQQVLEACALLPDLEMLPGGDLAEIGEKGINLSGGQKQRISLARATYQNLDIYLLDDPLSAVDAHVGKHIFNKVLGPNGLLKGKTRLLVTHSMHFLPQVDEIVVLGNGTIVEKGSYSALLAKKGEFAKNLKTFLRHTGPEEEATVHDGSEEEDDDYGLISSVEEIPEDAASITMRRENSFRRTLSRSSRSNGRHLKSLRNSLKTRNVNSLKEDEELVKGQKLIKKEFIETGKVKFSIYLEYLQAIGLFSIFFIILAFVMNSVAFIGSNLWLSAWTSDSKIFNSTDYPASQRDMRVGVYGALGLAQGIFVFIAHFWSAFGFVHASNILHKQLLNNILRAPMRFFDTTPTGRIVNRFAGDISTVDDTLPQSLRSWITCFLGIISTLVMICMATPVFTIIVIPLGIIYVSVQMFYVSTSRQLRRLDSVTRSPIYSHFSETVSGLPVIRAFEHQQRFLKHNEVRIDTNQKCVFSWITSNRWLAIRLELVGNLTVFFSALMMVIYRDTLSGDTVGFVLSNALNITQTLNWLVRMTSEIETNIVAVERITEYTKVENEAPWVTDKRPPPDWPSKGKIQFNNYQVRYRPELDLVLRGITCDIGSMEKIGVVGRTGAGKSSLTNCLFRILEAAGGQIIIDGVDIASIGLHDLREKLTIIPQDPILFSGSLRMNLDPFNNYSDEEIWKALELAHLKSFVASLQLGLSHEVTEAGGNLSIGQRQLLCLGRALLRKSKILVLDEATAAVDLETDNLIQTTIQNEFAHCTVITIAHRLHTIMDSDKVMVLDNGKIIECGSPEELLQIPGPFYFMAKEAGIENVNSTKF

SMILES | Ratio [3] | Ratio [4] | Ratio [5] | Ratio [6] | Ratio [1] | Ratio [2]
OC[C@]12C3N(Cc4ccccc4)C4[C@@]5(CO)C(N(Cc6ccccc6)C1[C@]3(CO)[C@@H]5c1ccc(OCc3ccccc3)cc1)[C@]4(CO)[C@@H]2c1ccc(OCc2ccccc2)cc1 | 1 | 1.56 | 1.4 | 3.5 | 3.3 | 47
OC[C@]12C3N(Cc4ccccc4)C4[C@@]5(CO)C(N(Cc6ccccc6)C1[C@]3(CO)[C@@H]5c1ccccc1)[C@]4(CO)[C@@H]2c1ccccc1 | 2.3 | 1.02 | 1.1 | 1.9 | 4.1 | 29
OC[C@]12C3N(Cc4cccnc4)C4[C@@]5(CO)C(N(Cc6cccnc6)C1[C@]3(CO)[C@@H]5c1ccccc1)[C@]4(CO)[C@@H]2c1ccccc1 | 1.1 | 0.9 |  |  | 1.2 | 1.1
OC[C@]12C3N(Cc4ccccc4)C4[C@@]5(CO)C(N(Cc6ccccc6)C1[C@]3(CO)[C@@H]5c1ccncc1)[C@]4(CO)[C@@H]2c1ccncc1 | 2.2 | 0.74 |  | 1.2 | 2.4 | 7.7
OC[C@]12C3N(Cc4cccc(OCc5ccccc5)c4)C4[C@@]5(CO)C(N(Cc6cccc(OCc7ccccc7)c6)C1[C@]3(CO)[C@@H]5c1ccccc1)[C@]4(CO)[C@@H]2c1ccccc1 | 2.8 | 0.97 | 1.5 | 4.2 | 117 | 205
COc1ccc(CN2C3[C@]4(CO)C5N(Cc6ccc(OC)cc6)C6[C@@](CO)(C2[C@]6(CO)[C@H]4c2ccccc2)[C@H](c2ccccc2)[C@@]35CO)cc1 | 3.4 | 1.1 | 1.2 | 3.2 | 3.5 | 13
OC[C@]12C3N(Cc4ccccc4)C4[C@@]5(CO)C(N(Cc6ccccc6)C1[C@]3(CO)[C@@H]5c1cccc(O)c1)[C@]4(CO)[C@@H]2c1cccc(O)c1 | 1.3 | 1.05 |  | 1.1 | 1.2 | 3
COc1ccc(CN2C3[C@]4(CO)C5N(Cc6ccc(OC)cc6)C6[C@@](CO)(C2[C@]6(CO)[C@H]4c2ccc(OC)cc2)[C@H](c2ccc(OC)cc2)[C@@]35CO)cc1 | 4.8 | 1.25 | 1.5 | 6.1 | 3.1 | 46
COc1ccc2c3c([nH]c2c1)[C@H](C=C(C)C)N1C(=O)[C@@H]2CCCN2C(=O)[C@@H]1C3 [FUMITREMORGIN] |  |  | 1.9 | 6 |  | 

Second part, led by results:

Ratio [3] | Ratio [4] | Ratio [5] | Ratio [6] | SMILES | Ratio [1] | Ratio [2]
2.5 | 0.75 |  | 1.2 | OC[C@]12C3N(Cc4ccc(OCc5ccccc5)cc4)C4[C@@]5(CO)C(N(Cc6ccc(OCc7ccccc7)cc6)C1[C@]3(CO)[C@@H]5c1ccccc1)[C@]4(CO)[C@@H]2c1ccccc1 | 2.3 | 28
1.6 | 0.82 |  | 1.1 | OC[C@]12C3N(Cc4ccc(O)cc4)C4[C@@]5(CO)C(N(Cc6ccc(O)cc6)C1[C@]3(CO)[C@@H]5c1ccccc1)[C@]4(CO)[C@@H]2c1ccccc1 | 1.5 | 3.3
4.1 | 0.75 |  |  | COc1ccc2c(c1)c(CC(=O)O)c(C)n2C(=O)c1ccc(Cl)cc1 [INDOMETHACIN] |  | 
1.2 | 0.8 |  | 1.3 | OC[C@]12C3N(Cc4ccncc4)C4[C@@]5(CO)C(N(Cc6ccncc6)C1[C@]3(CO)[C@@H]5c1ccccc1)[C@]4(CO)[C@@H]2c1ccccc1 | 1.5 | 1.1
1.9 | 0.97 | 1.3 | 2.8 | OC[C@]12C3N(Cc4ccccc4)C4[C@@]5(CO)C(N(Cc6ccccc6)C1[C@]3(CO)[C@@H]5c1cccc(OCc3ccccc3)c1)[C@]4(CO)[C@@H]2c1cccc(OCc2ccccc2)c1 | 65 | 125
1.8 | 0.63 |  | 1.5 | OC[C@]12C3N(Cc4ccccc4)C4[C@@]5(CO)C(N(Cc6ccccc6)C1[C@]3(CO)[C@@H]5c1ccc(O)cc1)[C@]4(CO)[C@@H]2c1ccc(O)cc1 | 1.3 | 1.5

Source: ChEMBL document CHEMBL1177685, “Novel structure-activity relationships and selectivity profiling of cage dimeric 1,4-dihydropyridines as multidrug resistance (MDR) modulators” (Bioorg Med Chem, 2010)
